Measured values: ChEMBL document CHEMBL1138290 (J Med Chem, 2007)

Legend:
[1] = test system: L1210; test: Antiproliferative activity against mouse vincristine-resistant L1210 cells after 48 hrs by XTT assay; assay type: functional, cell-based; conditions: L1210, 48 h
Procedure, shortened: (§1)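 XTT proliferation assay with 48 h incubation with test compound. Each experiment run at least in duplicate (n = 2). IC50 calculated by nonlinear regression of dose-response curves.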

[2] = Cell cycle arrest in KB/HeLa cells assessed as accumulation at S phase at 100 nM after 24 hrs by flow cytometric analysis; assay type: functional, cell-based; conditions: Homo sapiens
Procedure, shortened: (§2)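 Subconfluent KB/HeLa cells exposed to a range of compound concentrations for 24 h. Cell cycle phase distribution determined by flow cytometry. Experiments run at least in duplicate (n = 2).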

[3] = Cell cycle arrest in KB/HeLa cells assessed as accumulation at G2M phase at 3.16 nM after 24 hrs by flow cytometric analysis; assay type: functional, cell-based; conditions: Homo sapiens
[4] = Cell cycle arrest in KB/HeLa cells assessed as accumulation at S phase at 31.6 nM after 24 hrs by flow cytometric analysis; assay type: functional, cell-based; conditions: Homo sapiens; procedure, shortened: as §2
[5] = Cell cycle arrest in KB/HeLa cells assessed as accumulation at G2M phase at 31.6 nM after 24 hrs by flow cytometric analysis; assay type: functional, cell-based; conditions: Homo sapiens; procedure, shortened: as §2
[6] = test system: P388; test: Antiproliferative activity against mouse adriamycin-resistant P388 cells after 48 hrs by XTT assay; assay type: functional, cell-based; conditions: P388, 48 h; procedure, shortened: as §1
[7] = Cell cycle arrest in KB/HeLa cells assessed as accumulation at G1 phase at 100 nM after 24 hrs by flow cytometric analysis; assay type: functional, cell-based; conditions: Homo sapiens; procedure, shortened: as §2
[8] = Antiproliferative activity against rat multidrug-resistant L12 cells after 48 hrs by XTT assay; assay type: functional, cell-based; conditions: L1.2, 48 h; procedure, shortened: as §1
[9] = Cell cycle arrest in KB/HeLa cells assessed as accumulation at G1 phase at 316 nM after 24 hrs by flow cytometric analysis; assay type: functional, cell-based; conditions: Homo sapiens; procedure, shortened: as §2
[10] = Cell cycle arrest in KB/HeLa cells assessed as accumulation at G1 phase at 31.6 nM after 24 hrs by flow cytometric analysis; assay type: functional, cell-based; conditions: Homo sapiens; procedure, shortened: as §2
[11] = Cell cycle arrest in KB/HeLa cells assessed as accumulation at S phase at 316 nM after 24 hrs by flow cytometric analysis; assay type: functional, cell-based; conditions: Homo sapiens; procedure, shortened: as §2
[12] = Cell cycle arrest in KB/HeLa cells assessed as accumulation at G2M phase at 1 nM after 24 hrs by flow cytometric analysis; assay type: functional, cell-based; conditions: Homo sapiens; procedure, shortened: as §2
[13] = Cell cycle arrest in KB/HeLa cells assessed as accumulation at G1 phase at 10 nM after 24 hrs by flow cytometric analysis; assay type: functional, cell-based; conditions: Homo sapiens; procedure, shortened: as §2
[14] = test system: RKO; test: Cytotoxicity against human RKO cells with ectopic-inducible expression of p27kip1 after 48 hrs by XTT assay; assay type: functional, cell-based; procedure, shortened: as §1
[15] = Cell cycle arrest in KB/HeLa cells assessed as accumulation at G2M phase at 10 nM after 24 hrs by flow cytometric analysis; assay type: functional, cell-based; conditions: Homo sapiens; procedure, shortened: as §2
[16] = Cell cycle arrest in KB/HeLa cells assessed as accumulation at G1 phase at 1 nM after 24 hrs by flow cytometric analysis; assay type: functional, cell-based; conditions: Homo sapiens; procedure, shortened: as §2
[17] = Cell cycle arrest in KB/HeLa cells assessed as accumulation at G2M phase at 316 nM after 24 hrs by flow cytometric analysis; assay type: functional, cell-based; conditions: Homo sapiens; procedure, shortened: as §2
[18] = Cytotoxicity against human KB/HeLa cells after 48 hrs by XTT assay; assay type: functional, cell-based; procedure, shortened: as §1
[19] = Cell cycle arrest in KB/HeLa cells assessed as accumulation at S phase at 3.16 nM after 24 hrs by flow cytometric analysis; assay type: functional, cell-based; conditions: Homo sapiens; procedure, shortened: as §2
[20] = Cell cycle arrest in KB/HeLa cells assessed as accumulation at G1 phase at 3.16 nM after 24 hrs by flow cytometric analysis; assay type: functional, cell-based; conditions: Homo sapiens; procedure, shortened: as §2
[21] = Cell cycle arrest in KB/HeLa cells assessed as accumulation at G2M phase at 100 nM after 24 hrs by flow cytometric analysis; assay type: functional, cell-based; conditions: Homo sapiens; procedure, shortened: as §2
[22] = Cell cycle arrest in KB/HeLa cells assessed as accumulation at S phase at 1 nM after 24 hrs by flow cytometric analysis; assay type: functional, cell-based; conditions: Homo sapiens; procedure, shortened: as §2
[23] = Cell cycle arrest in KB/HeLa cells assessed as accumulation at G2/M phase after 24 hrs by flow cytometric analysis; assay type: functional, cell-based; conditions: Homo sapiens; procedure, shortened: as §2
[24] = Cell cycle arrest in KB/HeLa cells assessed as accumulation at S phase at 10 nM after 24 hrs by flow cytometric analysis; assay type: functional, cell-based; conditions: Homo sapiens; procedure, shortened: as §2
[25] = Antiproliferative activity against rat L12 cells after 48 hrs by XTT assay; assay type: functional, cell-based
[26] = test system: SF-268; test: Cytotoxicity against human SF268 cells after 48 hrs by XTT assay; assay type: functional, cell-based; conditions: SF-268, 48 h; procedure, shortened: as §1
[27] = Cell cycle arrest in KB/HeLa cells assessed as accumulation at S phase at 0.1 nM after 24 hrs by flow cytometric analysis; assay type: functional, cell-based; conditions: Homo sapiens; procedure, shortened: as §2
[28] = test system: P388; test: Antiproliferative activity against mouse P388 cells after 48 hrs by XTT assay; assay type: functional, cell-based; conditions: P388, 48 h; procedure, shortened: as §1
[29] = Cell cycle arrest in KB/HeLa cells assessed as accumulation at G2M phase at 0.3 nM after 24 hrs by flow cytometric analysis; assay type: functional, cell-based; conditions: Homo sapiens; procedure, shortened: as §2
[30] = test system: L1210; test: Antiproliferative activity against mouse L1210 cells after 48 hrs by XTT assay; assay type: functional, cell-based; conditions: L1210, 48 h; procedure, shortened: as §1
[31] = Cell cycle arrest in KB/HeLa cells assessed as accumulation at G1 phase at 0.3 nM after 24 hrs by flow cytometric analysis; assay type: functional, cell-based; conditions: Homo sapiens; procedure, shortened: as §2
[32] = target: Tubulin (Sus scrofa, UniProt P02554+P02550); test: Inhibition of porcine brain tubulin polymerization
[33] = test system: RKO; test: Cytotoxicity against human RKO cells after 48 hrs by XTT assay; assay type: functional, cell-based; procedure, shortened: as §1
[34] = Cell cycle arrest in KB/HeLa cells assessed as accumulation at S phase at 1000 nM after 24 hrs by flow cytometric analysis; assay type: functional, cell-based; conditions: Homo sapiens; procedure, shortened: as §2
[35] = Cell cycle arrest in KB/HeLa cells assessed as accumulation at G2M phase at 1000 nM after 24 hrs by flow cytometric analysis; assay type: functional, cell-based; conditions: Homo sapiens; procedure, shortened: as §2
[36] = test system: NCI-H460; test: Cytotoxicity against human NCI-H460 cells after 48 hrs by XTT assay; assay type: functional, cell-based; conditions: NCI-H460, 48 h; procedure, shortened: as §1
[37] = target: Tubulin; test: Displacement of [3H]colchicine from biotinylated tubulin by scintillation proximity assay; assay type: protein-complex assay, Homo sapiens
[38] = Cell cycle arrest in KB/HeLa cells assessed as accumulation at G1 phase at 1000 nM after 24 hrs by flow cytometric analysis; assay type: functional, cell-based; conditions: Homo sapiens; procedure, shortened: as §2
[39] = Cell cycle arrest in KB/HeLa cells assessed as accumulation at G2M phase at 0.1 nM after 24 hrs by flow cytometric analysis; assay type: functional, cell-based; conditions: Homo sapiens; procedure, shortened: as §2
[40] = test system: SK-OV-3; test: Cytotoxicity against human SKOV3 cells after 48 hrs by XTT assay; assay type: functional, cell-based; conditions: SK-OV-3, 48 h; procedure, shortened: as §1
[41] = Cell cycle arrest in KB/HeLa cells assessed as accumulation at S phase at 0.3 nM after 24 hrs by flow cytometric analysis; assay type: functional, cell-based; conditions: Homo sapiens; procedure, shortened: as §2
[42] = test system: K562; test: Antiproliferative activity against human K562 cells after 48 hrs; assay type: functional, cell-based; conditions: K562, 48 h
Procedure, shortened: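 Growth of K562 cells measured by counting cells with a hemocytometer after 48 h (2 days) of drug treatment. IC50 is the mean of at least three independent determinations.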

[43] = Cell cycle arrest in KB/HeLa cells assessed as accumulation at G1 phase at 0.1 nM after 24 hrs by flow cytometric analysis; assay type: functional, cell-based; conditions: Homo sapiens; procedure, shortened: as §2

## CC(=O)O[C@H]1C(=O)[C@@]2(C)[C@H]([C@H](OC(=O)c3ccccc3)[C@]3(O)C[C@H](OC(=O)[C@H](O)[C@@H](NC(=O)c4ccccc4)c4ccccc4)C(C)=C1C3(C)C)[C@]1(OC(C)=O)CO[C@@H]1C[C@@H]2O [PACLITAXEL]
[1]
  IC50: > 5000 nM
[2]
  Activity: 11%
[3]
  Activity: 9.4%
[4]
  Activity: 49.9%
[5]
  Activity: 19%
[6]
  IC50: > 5000 nM
[7]
  Activity: 1.2%
[8]
  IC50: 400 nM
[9]
  Activity: 0.3%
[10]
  Activity: 31.1%
[11]
  Activity: 8.9%
[12]
  Activity: 10.1%
[13]
  Activity: 64.8%
[14]
  IC50: > 3000 nM
[15]
  Activity: 8.5%
[16]
  Activity: 63.2%
[17]
  Activity: 90.8%
[18]
  IC50: 10 nM
[19]
  Activity: 27%
[20]
  Activity: 63.6%
[21]
  Activity: 87.8%
[22]
  Activity: 26.7%
[23]
  EC50: 49 nM
[24]
  Activity: 26.6%

## CC[C@]1(O)C[C@@H]2CN(CCc3c([nH]c4ccccc34)[C@@](C(=O)OC)(c3cc4c(cc3OC)N(C)[C@H]3[C@@](O)(C(N)=O)[C@H](O)[C@]5(CC)C=CCN6CC[C@]43[C@@H]65)C2)C1 [VINDESINE]
[1]
  IC50: > 5000 nM
[8]
  IC50: 260 nM
[25]
  IC50: 1 nM

## COc1ccc(S(=O)(=O)Oc2c3ccccc3cc3sccc23)cc1
[26]
  IC50: 260 nM
[27]
  Activity: 27.1%
[28]
  IC50: 180 nM
[1]
  IC50: 200 nM
[2]
  Activity: 32.1%
[3]
  Activity: 11.3%
[4]
  Activity: 28.6%
[29]
  Activity: 12%
[5]
  Activity: 11.7%
[6]
  IC50: 180 nM
[30]
  IC50: 190 nM
[7]
  Activity: 51.2%
[31]
  Activity: 61.4%
[32]
  IC50: 910 nM
[33]
  IC50: 180 nM
[34]
  Activity: 9.7%
[8]
  IC50: 190 nM
[9]
  Activity: 0.9%
[10]
  Activity: 59.8%
[35]
  Activity: 88.7%
[11]
  Activity: 7%
[12]
  Activity: 11.4%
[25]
  IC50: 170 nM
[13]
  Activity: 60.7%
[14]
  IC50: > 9000 nM
[36]
  IC50: 210 nM
[15]
  Activity: 11.9%
[37]
  IC50: 510 nM
[16]
  Activity: 61.9%
[38]
  Activity: 1.6%
[17]
  Activity: 92.1%
[18]
  IC50: 180 nM
[39]
  Activity: 12.3%
[40]
  IC50: 210 nM
[19]
  Activity: 26.5%
[41]
  Activity: 26.6%
[20]
  Activity: 62.2%
[42]
  IC50: 60 nM
[21]
  Activity: 16.7%
[22]
  Activity: 26.7%
[43]
  Activity: 60.6%
[23]
  EC50: 125 nM
[24]
  Activity: 27.4%

## COc1cc2c(c(OC)c1OC)-c1ccc(OC)c(=O)cc1[C@@H](NC(C)=O)CC2 [COLCHICINE]
[2]
  Activity: 5.1%
[4]
  Activity: 11.9%
[29]
  Activity: 10.1%
[5]
  Activity: 87.6%
[7]
  Activity: 0.3%
[31]
  Activity: 63.3%
[9]
  Activity: 0.3%
[10]
  Activity: 0.5%
[11]
  Activity: 5.2%
[12]
  Activity: 10%
[13]
  Activity: 32.2%
[14]
  IC50: > 14000 nM
[15]
  Activity: 32.1%
[16]
  Activity: 64.7%
[17]
  Activity: 94.5%
[18]
  IC50: 30 nM
[19]
  Activity: 25.1%
[41]
  Activity: 26.6%
[20]
  Activity: 64.3%
[21]
  Activity: 94.7%
[22]
  Activity: 25.4%
[23]
  EC50: 14 nM
[24]
  Activity: 35.7%
